Test [1] concerns the target Mitogen-activated protein kinase 1 (Homo sapiens) (UniProt P28482). The test can be described thus: Inhibition of MAPK1 at 1 uM. In short, it runs like this:
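Single-point screen within a 108-kinase selectivity panel. Each kinase was tested with inhibitor at 0.1 and 1.0 micromolar, and activity was recorded as percent inhibition.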

For test [2], the target named is T1, Mitogen-activated protein kinase 12 (Homo sapiens) (UniProt P53778).
T1 sequence (whole entry): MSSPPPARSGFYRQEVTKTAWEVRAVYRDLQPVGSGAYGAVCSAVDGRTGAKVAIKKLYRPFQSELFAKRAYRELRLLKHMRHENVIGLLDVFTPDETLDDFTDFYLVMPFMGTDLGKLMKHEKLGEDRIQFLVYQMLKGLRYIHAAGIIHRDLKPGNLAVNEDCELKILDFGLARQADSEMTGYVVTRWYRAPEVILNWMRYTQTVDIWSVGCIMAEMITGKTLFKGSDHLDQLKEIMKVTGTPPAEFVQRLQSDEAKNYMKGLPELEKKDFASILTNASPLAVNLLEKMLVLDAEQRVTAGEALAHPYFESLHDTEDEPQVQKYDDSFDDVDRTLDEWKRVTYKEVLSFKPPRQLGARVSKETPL
The test can be described thus: Inhibition of SAPK3 at 1 uM.

Test [3] concerns the target T2, Serine/threonine-protein kinase Chk1 (Homo sapiens) (UniProt O14757).
T2 sequence (whole entry): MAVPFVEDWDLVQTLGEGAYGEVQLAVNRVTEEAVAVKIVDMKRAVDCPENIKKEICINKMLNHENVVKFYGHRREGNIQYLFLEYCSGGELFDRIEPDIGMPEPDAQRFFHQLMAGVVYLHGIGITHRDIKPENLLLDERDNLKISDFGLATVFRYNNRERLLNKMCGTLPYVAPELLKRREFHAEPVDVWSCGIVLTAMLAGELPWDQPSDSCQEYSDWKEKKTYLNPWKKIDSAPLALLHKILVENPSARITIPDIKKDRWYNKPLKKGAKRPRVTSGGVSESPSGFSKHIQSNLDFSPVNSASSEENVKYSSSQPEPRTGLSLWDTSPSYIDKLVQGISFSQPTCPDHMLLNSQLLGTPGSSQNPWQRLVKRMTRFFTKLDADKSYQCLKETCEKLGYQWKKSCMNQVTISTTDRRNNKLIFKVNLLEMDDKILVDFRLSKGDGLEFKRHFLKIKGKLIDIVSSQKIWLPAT
The test can be described thus: Inhibition of CHK1 at 1 uM; values are per cent of control.

In test [4] the target is BDNF/NT-3 growth factors receptor (Homo sapiens) (UniProt Q16620). The test can be described thus: Inhibition of TrkB at 1 uM; values are per cent of control.
For test [5], the target named is T3, Serine/threonine-protein kinase Sgk1 (Homo sapiens) (UniProt O00141).
T3 sequence (whole entry): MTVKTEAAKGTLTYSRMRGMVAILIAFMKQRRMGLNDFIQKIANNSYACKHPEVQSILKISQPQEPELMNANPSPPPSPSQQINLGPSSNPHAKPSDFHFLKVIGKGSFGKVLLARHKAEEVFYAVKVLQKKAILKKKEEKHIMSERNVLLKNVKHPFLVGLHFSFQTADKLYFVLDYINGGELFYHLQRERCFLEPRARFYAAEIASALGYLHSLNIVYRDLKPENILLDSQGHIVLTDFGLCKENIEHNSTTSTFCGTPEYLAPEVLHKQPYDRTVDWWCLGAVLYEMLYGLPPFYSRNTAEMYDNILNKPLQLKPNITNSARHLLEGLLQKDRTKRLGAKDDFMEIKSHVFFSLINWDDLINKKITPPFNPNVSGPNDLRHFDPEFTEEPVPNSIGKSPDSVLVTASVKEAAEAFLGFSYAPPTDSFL
The test can be described thus: Inhibition of SGK at 0.1 uM; values are per cent of control.

The target in test [6] is T4, Tyrosine-protein kinase JAK3 (Homo sapiens) (UniProt P52333).
T4 sequence (whole entry): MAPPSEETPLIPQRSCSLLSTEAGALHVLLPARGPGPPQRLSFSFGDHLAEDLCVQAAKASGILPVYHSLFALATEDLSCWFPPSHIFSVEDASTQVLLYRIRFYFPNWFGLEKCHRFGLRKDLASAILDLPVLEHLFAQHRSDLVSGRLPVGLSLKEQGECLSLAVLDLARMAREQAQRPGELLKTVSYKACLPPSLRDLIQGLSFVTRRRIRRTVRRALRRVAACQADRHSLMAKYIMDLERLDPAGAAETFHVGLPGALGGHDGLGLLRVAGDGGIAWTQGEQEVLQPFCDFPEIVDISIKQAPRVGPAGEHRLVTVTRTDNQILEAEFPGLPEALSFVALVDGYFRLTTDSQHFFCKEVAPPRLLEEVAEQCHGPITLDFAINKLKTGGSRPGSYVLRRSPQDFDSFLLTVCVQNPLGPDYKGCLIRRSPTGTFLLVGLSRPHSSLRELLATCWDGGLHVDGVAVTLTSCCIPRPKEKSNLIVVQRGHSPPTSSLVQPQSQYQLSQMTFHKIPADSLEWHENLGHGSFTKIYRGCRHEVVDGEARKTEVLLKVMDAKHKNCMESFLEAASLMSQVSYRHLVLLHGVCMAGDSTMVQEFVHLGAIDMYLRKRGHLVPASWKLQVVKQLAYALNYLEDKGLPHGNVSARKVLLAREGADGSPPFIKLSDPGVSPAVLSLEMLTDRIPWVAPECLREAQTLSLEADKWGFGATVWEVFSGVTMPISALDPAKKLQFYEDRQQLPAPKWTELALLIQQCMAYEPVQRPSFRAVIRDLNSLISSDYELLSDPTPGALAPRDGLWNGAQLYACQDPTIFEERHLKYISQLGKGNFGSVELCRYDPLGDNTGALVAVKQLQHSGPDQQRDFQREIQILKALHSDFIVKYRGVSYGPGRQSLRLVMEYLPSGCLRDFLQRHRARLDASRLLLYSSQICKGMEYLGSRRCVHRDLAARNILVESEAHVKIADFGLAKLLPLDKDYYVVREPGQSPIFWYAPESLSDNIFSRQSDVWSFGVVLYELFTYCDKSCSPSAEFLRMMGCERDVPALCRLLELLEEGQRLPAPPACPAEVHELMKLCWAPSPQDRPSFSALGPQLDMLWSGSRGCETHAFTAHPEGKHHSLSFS
The test can be described thus: Inhibition of JAK3 at 0.1 uM; values are per cent of control.

The target in test [7] is Serine/threonine-protein kinase PLK3 (Homo sapiens) (UniProt Q9H4B4). The test can be described thus: Inhibition of Plk3 at 0.1 uM; values are per cent of control.
In test [8] the target is Protein kinase C theta type (Homo sapiens) (UniProt Q04759). The test can be described thus: Inhibition of PKCtheta at 1 uM; values are per cent of control.
Sequence of Protein kinase C theta type (Homo sapiens) (Q04759 whole entry, looked up): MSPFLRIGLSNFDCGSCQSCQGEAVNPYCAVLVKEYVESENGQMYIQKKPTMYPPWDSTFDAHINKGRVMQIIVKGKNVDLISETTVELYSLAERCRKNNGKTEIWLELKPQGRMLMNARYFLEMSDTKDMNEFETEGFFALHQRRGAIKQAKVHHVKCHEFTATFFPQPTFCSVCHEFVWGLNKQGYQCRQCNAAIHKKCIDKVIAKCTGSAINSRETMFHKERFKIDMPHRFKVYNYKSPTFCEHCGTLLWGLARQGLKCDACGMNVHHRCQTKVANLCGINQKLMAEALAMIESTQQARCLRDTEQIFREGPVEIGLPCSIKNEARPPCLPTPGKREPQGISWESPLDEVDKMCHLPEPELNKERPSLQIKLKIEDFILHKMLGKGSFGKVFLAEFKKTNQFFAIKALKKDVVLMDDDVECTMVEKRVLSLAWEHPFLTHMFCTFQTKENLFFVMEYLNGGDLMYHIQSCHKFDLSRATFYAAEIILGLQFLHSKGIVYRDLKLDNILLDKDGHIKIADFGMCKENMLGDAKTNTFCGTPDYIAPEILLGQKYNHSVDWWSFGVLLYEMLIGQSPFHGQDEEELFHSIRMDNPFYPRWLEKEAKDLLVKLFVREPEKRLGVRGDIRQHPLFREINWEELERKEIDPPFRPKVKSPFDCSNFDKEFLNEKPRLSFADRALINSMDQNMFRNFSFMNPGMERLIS

Sequence of Mitogen-activated protein kinase 1 (Homo sapiens) (P28482 whole entry): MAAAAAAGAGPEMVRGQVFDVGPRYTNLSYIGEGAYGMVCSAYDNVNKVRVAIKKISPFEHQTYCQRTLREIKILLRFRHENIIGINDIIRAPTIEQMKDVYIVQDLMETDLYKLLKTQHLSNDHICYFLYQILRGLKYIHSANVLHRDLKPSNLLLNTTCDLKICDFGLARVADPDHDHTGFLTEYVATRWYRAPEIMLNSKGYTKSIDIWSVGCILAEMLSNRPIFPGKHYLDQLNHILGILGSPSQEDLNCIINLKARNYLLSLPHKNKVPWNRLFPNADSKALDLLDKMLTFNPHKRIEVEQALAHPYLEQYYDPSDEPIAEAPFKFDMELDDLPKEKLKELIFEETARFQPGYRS
Sequence of BDNF/NT-3 growth factors receptor (Homo sapiens) (Q16620 32-822 limits assumed): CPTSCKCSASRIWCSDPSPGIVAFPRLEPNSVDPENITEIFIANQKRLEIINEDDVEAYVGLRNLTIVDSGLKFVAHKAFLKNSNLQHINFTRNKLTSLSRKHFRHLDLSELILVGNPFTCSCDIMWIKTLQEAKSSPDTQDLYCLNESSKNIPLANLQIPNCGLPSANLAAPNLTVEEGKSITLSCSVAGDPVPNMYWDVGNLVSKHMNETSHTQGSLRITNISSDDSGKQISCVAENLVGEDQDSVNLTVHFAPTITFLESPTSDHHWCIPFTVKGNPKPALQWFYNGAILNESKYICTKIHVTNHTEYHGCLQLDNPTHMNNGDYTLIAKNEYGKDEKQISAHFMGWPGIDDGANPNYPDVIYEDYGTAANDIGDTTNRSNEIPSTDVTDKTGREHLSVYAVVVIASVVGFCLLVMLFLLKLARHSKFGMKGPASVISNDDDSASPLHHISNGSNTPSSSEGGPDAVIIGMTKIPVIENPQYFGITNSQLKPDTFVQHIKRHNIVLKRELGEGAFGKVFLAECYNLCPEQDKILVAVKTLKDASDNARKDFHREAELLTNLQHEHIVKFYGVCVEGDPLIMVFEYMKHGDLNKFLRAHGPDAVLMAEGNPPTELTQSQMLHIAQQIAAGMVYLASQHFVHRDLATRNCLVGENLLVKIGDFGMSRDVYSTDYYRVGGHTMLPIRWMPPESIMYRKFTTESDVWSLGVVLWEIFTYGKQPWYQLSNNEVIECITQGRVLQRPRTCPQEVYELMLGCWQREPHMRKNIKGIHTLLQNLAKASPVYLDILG
Sequence of Serine/threonine-protein kinase PLK3 (Homo sapiens) (Q9H4B4 whole entry, looked up): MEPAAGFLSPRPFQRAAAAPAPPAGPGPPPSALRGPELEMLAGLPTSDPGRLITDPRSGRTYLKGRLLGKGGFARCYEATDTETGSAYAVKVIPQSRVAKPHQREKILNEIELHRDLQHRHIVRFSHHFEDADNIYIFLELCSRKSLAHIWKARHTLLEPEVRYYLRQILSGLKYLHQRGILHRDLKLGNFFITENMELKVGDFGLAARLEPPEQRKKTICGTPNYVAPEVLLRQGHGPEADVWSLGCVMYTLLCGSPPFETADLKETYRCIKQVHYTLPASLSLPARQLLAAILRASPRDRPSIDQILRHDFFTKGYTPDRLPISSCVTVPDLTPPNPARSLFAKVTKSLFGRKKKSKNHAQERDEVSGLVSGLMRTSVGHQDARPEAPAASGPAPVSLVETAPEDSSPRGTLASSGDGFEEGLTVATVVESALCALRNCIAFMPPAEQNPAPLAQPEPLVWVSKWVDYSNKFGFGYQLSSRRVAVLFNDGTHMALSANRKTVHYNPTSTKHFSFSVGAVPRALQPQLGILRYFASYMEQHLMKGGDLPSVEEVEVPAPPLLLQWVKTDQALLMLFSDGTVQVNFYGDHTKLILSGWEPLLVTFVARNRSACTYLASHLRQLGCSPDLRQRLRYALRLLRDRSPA

Broadly, the inhibition is the change of the read-out against control, counted positive when it falls. Broadly, the residual activity is the signal under treatment as a percentage of the control signal. `Cc1ccc2cc(-c3n[nH]c4ccc(NC5CCNC5)cc34)[nH]c2c1` (stereo unspecified): the inhibition was found to be 64% in test [1] and 82% in test [2]. For the same compound, the residual activity in test [3] amounted to 6%; in test [4], 1%; in test [5], 63%; in test [6], 25%; in test [7] it was 106%; in test [8], 23%.

`Cc1ccc2cc(-c3n[nH]c4ccc(NC5CCN(Cc6ccccc6)CC5)cc34)[nH]c2c1`: the inhibition in test [1] worked out at 84%; in test [2], 95%. Further, the residual activity is 40% in test [3]; 0% in test [4]; 121% in test [5]; 52% in test [6]; 103% in test [7]; 6% in test [8].

Values taken from ChEMBL document CHEMBL1681705, “Optimisation of ITK inhibitors through successive iterative design cycles” (Bioorg Med Chem Lett, 2011).
